According to the RNAGym collection of RNA variant scans (doi:10.1126/science.aae0568):
This sample holds only a part of the variants without activity.

B1: tRNA (parent)
chain: GUUCCGUUGGCGUAAUGGUAACGCGUCUCCCUCCUAAGGAGAAGACUGCGGGUUCGAGUCCCGUACGGAACG

Variants of: B1
Experiment: yeast fitness relative to wild type (ratio to wild type); higher = fitter; tRNA-Arg(CCU), competitive growth, 37 C, YPD
Method in brief: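 Start and end populations of a pooled competition were compared by 100-nucleotide paired-end sequencing of gene amplicons. The Saccharomyces cerevisiae strains carried tRNA-Arg(CCU) gene variants at the native genomic locus, synthesised with a 3% per-site mutation rate at 69 sites, and competed in YPD at 37°C for 24 hours in six parallel replicates. Darwinian fitness relative to wild type was based on the change in genotype frequencies. Genotypes required ≥ 100 starting reads, and estimates < 0.5 were set to 0.5.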

| Variant | yeast fitness |
| --- | --- |
| A42G G48A | 0.863 |
| A43C C49U | 0.964 |
| A43U U54C | 0.92 |
| A43U U54A | 0.683 |
| G39C A42U C60G C62U G67C | ≤ 0.5 |
| A43U C55A A65U | 0.515 |
| G39A C66U | 0.797 |
| G39C G51C | 0.568 |
| G38C U64A G68A | ≤ 0.5 |
| A43C A69U | 1.12 |
| A43C A69C | 1.04 |
| A42G C62A | 0.786 |
| A42C U47C G58C | 0.644 |
| G39A G67A | 0.769 |
| A40U U54A C60G G67C | 0.599 |
| A43U G63C A70U | 0.54 |
| A43C C49G A57G | 0.591 |
| A43U A65G | 1.01 |
| A40C A42G U47C C55A | 0.587 |
| A42G G44C C60G | 0.606 |
| A42U A43C | 0.994 |
| A42U C55U A69C | 0.511 |
| A42G A43U C46U C62U | 0.551 |
| G41A C60G | 0.646 |

| Variant | yeast fitness |
| --- | --- |
| G41C C46G U59C C60U | ≤ 0.5 |
| A42G G51A C60A | ≤ 0.5 |
| A42C U54C | 0.796 |
| A42C U54A | 0.567 |
| A40G G68U | 0.857 |
| A42G C46G C49U | 0.744 |
| A42U G44C U54A C66U G67A | ≤ 0.5 |
| G41C G48C A69U | 0.558 |
| A43G G50C | 0.728 |
| A42C U53A U54C U64A | ≤ 0.5 |
| A43G A57G | 0.924 |
| A42G C49G C61G | ≤ 0.5 |
| G41A G50C | 0.676 |
| G39A U47A C49U U54A | ≤ 0.5 |
| A42G A65C A69C A70G | 0.577 |
| A40U C61G G68C A70G | ≤ 0.5 |
| G39A U53A C62G C66U | ≤ 0.5 |
| G38C U64C | 0.803 |
| A43U G56A A57G | 0.691 |
| G44C C46U C62G | 0.787 |
| A40C G48C U59C | ≤ 0.5 |
| A42G C62A C66U | 0.614 |
| G41A A65C | 0.67 |
| G44C A69C | 0.85 |

| Variant | yeast fitness |
| --- | --- |
| G44C A69U | 0.895 |
| G39C U59A C60G | 0.541 |
| G41C G48A | 0.981 |
| A43U G56A C66G | 0.553 |
| A43U C46A A65C | 0.688 |
| A42G G50A | 0.842 |
| A43C C62G | 0.76 |
| A40G A70C | 0.946 |
| A40C G67A | 0.846 |
| A40C G48C A69C | 0.57 |
| A40U A65G | 1.01 |
| A40C | 1 |
| A40G | 1.01 |
| A40U | 0.988 |
| G41A A43U G51C | ≤ 0.5 |
| G41C C61G | 0.793 |
| G41A C61U | 0.786 |
| A42G C46U A65C | 0.665 |
| G39C G58A | 0.876 |
| A40C C55A | 0.556 |
| G41C G63C A65U | ≤ 0.5 |
| A42C C62U | 0.829 |
| A42C C62A | 0.719 |
| G41A C55U U59A A70U | ≤ 0.5 |

| Variant | yeast fitness |
| --- | --- |
| A42G C46U A57C | ≤ 0.5 |
| A43C G48A G58C | 0.689 |
| A40G G48C C61G A65U | ≤ 0.5 |
| G39A G52A | 0.759 |
| G41A G52A A69C | 0.53 |
| A42U G44A | 1.01 |
| G41C A42G G51A | 0.538 |
| A42U G63A A65G | 0.572 |
| A42U A57U | 0.682 |
| A42G U47G G50C | 0.608 |
| A40U A42C G44A G51A A65G | 0.542 |
| A42U C62A U64G C66G | ≤ 0.5 |
| G41A A65G G67A | 0.635 |
| G39U A45C | 0.851 |
| G38C U54C | 0.82 |
| G44A C49G A65U | 0.547 |
| A40C G50A | 0.619 |
| G41A U53G U64A | ≤ 0.5 |
| A40G A45C C60A | ≤ 0.5 |
| A43C G44C C55G C62U C66U | ≤ 0.5 |
| G39C G56C | 0.553 |
| A40C G51A C61U A69C | 0.618 |
| A43U C49G A69C | 0.512 |
| A43U G51C C61G | 0.593 |

| Variant | yeast fitness |
| --- | --- |
| A40U U54C C60A | ≤ 0.5 |
| A43C A45G G58C | 0.685 |
| G39A A65U | 0.791 |
| A43C U53A | 0.662 |
| A42G A57U G67C | ≤ 0.5 |
| G39A U54C | 0.945 |
| A40U G44A | 0.981 |
| A40U G44C U53G | ≤ 0.5 |
| G44C A45G | 0.958 |
| A40U A45U | 0.941 |
| A40U A45G | 0.816 |
| A43G U53C C55U | 0.561 |
| A40U G48A C60A U64C A69C | ≤ 0.5 |
| G44A G58C C66U | 0.667 |
| A40U A43C G67U | 0.724 |
| G44C C46G C55U | ≤ 0.5 |
| G39A A45C | 1.03 |
| A40U U59C G68A | 0.569 |
| A40G G56C | 0.725 |
| A40C C49G | 0.804 |
| G41A G67U G68C | 0.507 |
| G41A G52C C61U C62U | ≤ 0.5 |
| A42G C46G | 0.886 |
| A42G C46A | 0.908 |

| Variant | yeast fitness |
| --- | --- |
| A42U A65C | 0.81 |
| G39C C55A | 0.643 |
| A40C G48C | 0.684 |
| A40U G56C | 0.651 |
| G39C A43G G44C A45U C49G G67C | 0.558 |
| A42G C49U | 0.801 |
| A40U U53G | 0.638 |
| A40U U53A | 0.774 |
| A40C G41C C49A G68C | ≤ 0.5 |
| G41A C60A C61U A69U | ≤ 0.5 |
| A40G G52C C66G | ≤ 0.5 |
| A40G A43G C55U | 0.565 |
| A40C G58A | 0.962 |
| A43C C61G | 0.66 |
| G44C A70U | 0.959 |
| G44C A70C | 0.927 |
| A42U C49U | 0.975 |
| A40G G44C | 0.676 |
| G41C A65C | 0.794 |
| A43C A45U C61A C62U C66U | ≤ 0.5 |
| A40G C62U A65C C66A | ≤ 0.5 |
| G41C A42G G51A A69C | ≤ 0.5 |
| G44A G68A | 0.802 |
| A42C G48C A70U | 0.666 |

| Variant | yeast fitness |
| --- | --- |
| G44C C49G U59A | ≤ 0.5 |
| A42C A45C G48A A70G | 0.632 |
| A43U G51A | 1 |
| G44C A65U | 0.873 |
| A43U G50C A65C | 0.556 |
| A43C A70G | 1.05 |
| G39C G52A | 0.76 |
| A40U A45U G48A | 0.998 |
| A42G G63A | 0.684 |
| A43C C49A A65C | ≤ 0.5 |
| A43C G56A C61A | 0.525 |
| A40C U64C | 0.912 |
| G44A A57U C66U | 0.547 |
| A43C G44A U59A | 0.593 |
| G41C C46U | 1.03 |
| G41A C55A | 0.661 |
| G44A G50C A70G | 0.537 |
| A43U U59C | 1.02 |
| A40C U47C | 0.904 |
| A42U A45U A69U | 0.707 |
| G41A G48C G67C | ≤ 0.5 |
| G41A C49U G51C C61U | ≤ 0.5 |
| A42U C60U A70G | 0.703 |
